Structures can show the parent of a compound that is named as a salt. The source made the active and inactive calls. No cut-off for these calls is given here.
Key:
[1] = biological target: T1, DNA topoisomerase 1 (Homo sapiens) (UniProt P11387); assay: Inhibition of human recombinant topoisomerase 1-mediated pBR322 DNA relaxation at 20 uM by gel electrophoresis
T1 sequence (whole entry): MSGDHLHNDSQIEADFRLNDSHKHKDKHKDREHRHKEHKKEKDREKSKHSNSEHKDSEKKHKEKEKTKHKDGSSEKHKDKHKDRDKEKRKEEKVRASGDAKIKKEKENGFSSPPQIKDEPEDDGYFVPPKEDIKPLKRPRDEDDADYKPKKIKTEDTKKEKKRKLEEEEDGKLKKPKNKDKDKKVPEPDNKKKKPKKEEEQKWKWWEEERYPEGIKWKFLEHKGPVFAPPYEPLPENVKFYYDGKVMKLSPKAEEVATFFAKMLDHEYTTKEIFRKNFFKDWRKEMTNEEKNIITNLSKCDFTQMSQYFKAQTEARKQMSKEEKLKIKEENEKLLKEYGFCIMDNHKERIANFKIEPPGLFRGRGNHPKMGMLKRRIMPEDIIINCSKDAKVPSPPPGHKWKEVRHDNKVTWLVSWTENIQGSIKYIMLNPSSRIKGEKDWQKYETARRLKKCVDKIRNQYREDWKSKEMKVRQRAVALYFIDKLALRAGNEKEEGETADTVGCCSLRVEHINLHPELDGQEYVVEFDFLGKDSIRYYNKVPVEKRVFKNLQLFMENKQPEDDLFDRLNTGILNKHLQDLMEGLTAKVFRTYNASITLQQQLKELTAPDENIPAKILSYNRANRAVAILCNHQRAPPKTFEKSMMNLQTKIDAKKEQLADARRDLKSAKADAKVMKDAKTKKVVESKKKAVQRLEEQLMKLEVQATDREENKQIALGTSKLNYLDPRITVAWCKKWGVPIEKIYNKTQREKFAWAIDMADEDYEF
Procedure, shortened: (§1)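 Relaxation of 100 ng supercoiled pBR322 by 0.4 units recombinant human topo I, with or without compound (20 mM DMSO stocks), at 37 °C for 30 min. Buffer: 10 mM Tris-HCl pH 7.9, 150 mM NaCl, 0.1% BSA, 1 mM spermidine, 5% glycerol. Run on 1% agarose gel in TAE at 15 V for 7 h, stained with ethidium bromide, bands quantified under UV to give inhibition ratio.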

DU-145 = assay: Cytotoxicity against human DU145 cells after 48 hrs by MTT assay; format: functional, cell-based; conditions: DU-145, 48 h
Procedure, shortened: (§2)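 Cells seeded at 2–4 × 10⁴ per well and held overnight at 37 °C, 5% CO₂, in medium with 10% FBS. On day 2 the medium was replaced with medium holding graded compound concentrations. Absorbance was read at 450 nm and fitted to a four-parameter logistic equation for IC₅₀. Mean ± SD of three experiments, each in triplicate.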

[2] = biological target: DNA topoisomerase 2-alpha (Homo sapiens) (UniProt P11388); assay: Inhibition of human recombinant DNA topoisomerase 2alpha -mediated pBR322 DNA relaxation at 100 uM by gel electrophoresis
DNA topoisomerase 2-alpha (Homo sapiens), sequence (P11388 whole entry): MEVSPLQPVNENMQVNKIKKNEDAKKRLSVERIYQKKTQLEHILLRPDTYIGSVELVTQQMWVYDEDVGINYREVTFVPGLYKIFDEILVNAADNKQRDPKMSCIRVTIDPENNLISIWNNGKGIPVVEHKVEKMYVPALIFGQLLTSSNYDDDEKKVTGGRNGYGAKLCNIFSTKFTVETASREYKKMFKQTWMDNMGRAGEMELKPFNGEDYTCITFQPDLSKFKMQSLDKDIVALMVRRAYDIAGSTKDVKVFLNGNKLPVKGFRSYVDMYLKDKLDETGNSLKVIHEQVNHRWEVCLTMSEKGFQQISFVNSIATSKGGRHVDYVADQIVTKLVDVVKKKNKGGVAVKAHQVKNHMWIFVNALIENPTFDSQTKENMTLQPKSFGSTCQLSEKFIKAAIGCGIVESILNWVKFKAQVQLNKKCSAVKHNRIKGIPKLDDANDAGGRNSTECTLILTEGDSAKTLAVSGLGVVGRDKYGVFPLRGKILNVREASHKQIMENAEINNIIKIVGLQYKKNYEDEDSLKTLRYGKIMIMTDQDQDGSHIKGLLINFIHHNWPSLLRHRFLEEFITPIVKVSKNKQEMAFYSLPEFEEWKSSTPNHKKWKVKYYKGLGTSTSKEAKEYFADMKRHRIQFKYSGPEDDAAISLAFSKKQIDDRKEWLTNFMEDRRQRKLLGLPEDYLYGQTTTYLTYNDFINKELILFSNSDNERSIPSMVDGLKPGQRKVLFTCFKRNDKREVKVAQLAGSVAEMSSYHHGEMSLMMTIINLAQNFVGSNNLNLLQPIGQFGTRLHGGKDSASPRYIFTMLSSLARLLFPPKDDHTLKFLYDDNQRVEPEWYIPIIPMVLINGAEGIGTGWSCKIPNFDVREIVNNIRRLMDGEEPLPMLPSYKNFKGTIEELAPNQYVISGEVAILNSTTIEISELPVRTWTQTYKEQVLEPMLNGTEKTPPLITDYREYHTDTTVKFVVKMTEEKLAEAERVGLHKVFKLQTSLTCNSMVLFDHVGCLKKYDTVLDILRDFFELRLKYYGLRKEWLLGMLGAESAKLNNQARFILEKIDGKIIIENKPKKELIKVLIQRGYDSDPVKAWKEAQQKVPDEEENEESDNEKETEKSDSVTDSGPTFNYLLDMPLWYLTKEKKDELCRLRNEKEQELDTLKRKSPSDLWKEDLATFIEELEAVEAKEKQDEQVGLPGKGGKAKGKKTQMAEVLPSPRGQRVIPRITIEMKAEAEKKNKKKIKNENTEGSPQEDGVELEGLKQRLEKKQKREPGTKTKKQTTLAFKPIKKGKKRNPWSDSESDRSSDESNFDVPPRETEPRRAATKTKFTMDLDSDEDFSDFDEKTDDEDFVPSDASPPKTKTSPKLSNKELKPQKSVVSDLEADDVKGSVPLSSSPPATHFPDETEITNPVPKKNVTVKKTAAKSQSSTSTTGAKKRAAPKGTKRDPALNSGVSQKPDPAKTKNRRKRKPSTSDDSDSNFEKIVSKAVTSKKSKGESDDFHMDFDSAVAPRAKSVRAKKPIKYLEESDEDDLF
Procedure, shortened: (§3)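 Relaxation of 200 ng supercoiled pBR322 by 1 unit human topo IIα, with or without compound, at 30 °C for 30 min. Buffer: 10 mM Tris-HCl pH 7.9, 50 mM NaCl, 50 mM KCl, 5 mM MgCl₂, 1 mM EDTA, 1 mM ATP, 15 µg/mL BSA. Stopped with EDTA and run on 1% agarose gel in TAE at 25 V for 4 h. Band analysis gave inhibition ratio.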

MDA-MB-231 = assay: Cytotoxicity against human MDA-MB-231 cells after 48 hrs by MTT assay; format: functional, cell-based; conditions: MDA-MB-231, 48 h
Procedure, shortened: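 Cells seeded at 2–4 × 10⁴ per well and grown overnight in medium with 10% FBS at 37 °C, 5% CO₂. Medium was then replaced with medium holding graded compound concentrations. Absorbance was read at 450 nm and IC50 fitted to a four-parameter logistic equation. Mean of three experiments run in triplicate.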

HT-29 = assay: Cytotoxicity against human HT-29 cells after 48 hrs […]; format: functional, cell-based; conditions: HT-29, 48 h
[3] = biological target: DNA topoisomerase 2-alpha (Homo sapiens) (UniProt P11388); assay: Inhibition of human recombinant DNA topoisomerase 2alpha -mediated pBR322 DNA relaxation at 20 uM by gel electrophoresis; procedure, shortened: as §3
HL-60 = assay: Cytotoxicity against human HL60 cells after 48 hrs by MTT assay; format: functional, cell-based; conditions: HL-60, 48 h; procedure, shortened: as §2
HeLa = assay: Cytotoxicity against human HeLa cells after 48 hrs by MTT assay; format: functional, cell-based; procedure, shortened: as §2
[4] = biological target: T1, DNA topoisomerase 1 (Homo sapiens); assay: Inhibition of human recombinant topoisomerase 1-mediated pBR322 DNA relaxation at 100 uM by gel electrophoresis; procedure, shortened: as §1
Nucleic Acid = assay: Induction of DNA cross linking in linearized pBR322 at 100 uM by alkaline gel electrophoresis; format: nucleic-acid assay; conditions: Escherichia coli
Procedure, shortened: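 pBR322 was linearized with EcoRI and ethanol-precipitated, then incubated with compound for 2 h at room temperature in 10 mM Tris–HCl, 1 mM EDTA, pH 8.0. Samples ran on a denaturing 1.2% alkaline agarose gel in 50 mM NaOH, 1 mM EDTA. The gel was neutralized 1 h in 100 mM Tris, 150 mM NaCl, pH 7.6, alongside a HindIII marker.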

Row | Activity (Nucleic Acid) | Structure (SMILES) | inhibition [1] | IC50 (DU-145) | inhibition [2] | IC50 (MDA-MB-231) | IC50 (HT-29) | inhibition [3] | IC50 (HL-60) | IC50 (HeLa) | inhibition [4]
1 |  | O=c1c2c(OCC3CS3)cc(OCC3CS3)cc2oc2ccc3ccccc3c12 (stereo unspecified) | -0% | 1.32 µM | 4.4% | 18.9 µM | 0.75 µM | 8.4% | 1.85 µM | 24.9 µM | -0%
2 | Active | O=c1c2cc3ccccc3cc2oc2cc(OCC3CO3)cc(OCC3CO3)c12 (stereo unspecified) | 8.8% | 3.01 µM | 60.1% | 1.64 µM | 0.6 µM | 8.9% | 5.13 µM | 2.19 µM | 12.3%
3 |  | O=c1c2ccc3ccccc3c2oc2cc(OCC3CO3)cc(O)c12 (stereo unspecified) | 10.6% | 2.56 µM | 9% | 0.73 µM | 18.9 µM | 5.5% | 3.67 µM | > 50 µM | 1.7%
4 |  | O=c1c2cc3ccccc3cc2oc2cc(OCC3CO3)cc(O)c12 (stereo unspecified) | 2.6% | 36.2 µM | -0% | 15.1 µM | 2.34 µM | -0% | 9.4 µM | > 100 µM | 13.7%
5 |  | O=c1c2ccc3ccccc3c2oc2cc(OCC3CS3)cc(O)c12 (stereo unspecified) | 2.5% | 10.8 µM | 13.9% | > 50 µM | > 50 µM | -0% | 22.6 µM | > 50 µM | 15.6%
6 |  | COc1cccc2c1C(=O)c1c(O)c3c(c(O)c1C2=O)C[C@@](O)(C(=O)CO)C[C@@H]3O[C@H]1C[C@H](N)[C@H](O)[C@H](C)O1 [DOXORUBICIN HYDROCHLORIDE] |  | 1.19 µM |  | 3.15 µM | 0.95 µM |  | 0.94 µM | 0.71 µM | 
7 |  | COc1cc([C@@H]2c3cc4c(cc3[C@@H](O[C@@H]3O[C@@H]5CO[C@@H](C)O[C@H]5[C@H](O)[C@H]3O)[C@H]3COC(=O)[C@H]23)OCO4)cc(OC)c1O [ETOPOSIDE] |  | 1.63 µM |  | 2.87 µM | 1.42 µM |  | 0.97 µM | 0.47 µM | 
8 |  | O=c1c2ccc3ccccc3c2oc2cc(OCC3CS3)cc(OCC3CS3)c12 (stereo unspecified) | 56.5% | 5.66 µM | 71.9% | > 50 µM | > 50 µM | 72.7% | 37 µM | 25.6 µM | 79%
9 |  | O=c1c2cc3ccccc3cc2oc2cc(OCC3CS3)cc(O)c12 (stereo unspecified) | -0% | 1.55 µM | -0% | 14.8 µM | 5.4 µM | 7.2% | 2.48 µM | 8.52 µM | 0.5%
10 |  | CC[C@@]1(O)C(=O)OCc2c1cc1n(c2=O)Cc2cc3ccccc3nc2-1 [CAMPTOTHECIN] |  | 3.57 µM |  | 0.92 µM | 0.85 µM |  | 0.065 µM | 0.86 µM | 
11 | inactive | O=c1c2c(OCC3CO3)cc(OCC3CO3)cc2oc2ccc3ccccc3c12 (stereo unspecified) | -0% | 3.44 µM | 1% | > 50 µM | 7.38 µM | -0% | 6.47 µM | 10.2 µM | 18%
12 | Active | O=c1c2ccc3ccccc3c2oc2cc(OCC3CO3)cc(OCC3CO3)c12 (stereo unspecified) | -0% | 1.29 µM | 5.7% | 7.43 µM | 8.2 µM | 0.1% | 5.4 µM | 24.2 µM | 11.9%
13 |  | O=c1c2cc3ccccc3cc2oc2cc(OCC3CS3)cc(OCC3CS3)c12 (stereo unspecified) | -0% | 19.4 µM | 1.9% | 5.16 µM | 1.66 µM | 13.5% | 5.13 µM | 8.01 µM | 4.3%
14 |  | O=c1c2c(O)cc(OCC3CS3)cc2oc2ccc3ccccc3c12 (stereo unspecified) | 2.4% | 8.76 µM | 5.3% | 29.1 µM | 3.58 µM | -0% | 3.48 µM | > 100 µM | -0%
15 |  | O=c1c2c(O)cc(OCC3CO3)cc2oc2ccc3ccccc3c12 (stereo unspecified) | 9.7% | 1.4 µM | 3.7% | > 50 µM | 0.96 µM | -0% | 2.31 µM | > 100 µM | -0%

From ChEMBL document CHEMBL1156878, “New benzoxanthone derivatives as topoisomerase inhibitors and DNA cross-linkers” (Bioorg Med Chem, 2010)
